Assay outcomes deposited in PubChem by several laboratories.
A selection: hits, their analogues and other compounds. The true share with any hit is near 3%.
Yeast superoxide: reduction of superoxide in aged yeast, primary screen, HTS | hit rate 0.18% among 330,000 | S. cerevisiae aged cells, superoxide DHE fluorescence; active compounds read low | superoxide response (% of plate mean), % at 10 µM | AID 2690, 2010;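 active means superoxide response under a set limit, about three screen SD below normal, cut at about 65% in these data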;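 further: yeast aged for seven days with compound at 30 °C before DHE staining; 100% = average MFI of all compound-treated wells on the plate with controls excluded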
AI-2 QS mod: Vibrio harveyi AI-2 quorum sensing modulators, primary screen, JMH597 strain, luminescence/OD600 ratio; Vibrio harveyi JMH597 AI-2 luminescence/OD600 ratio, 9 h; active compounds read low; strain lacks LuxN and CqsS sensors; 0 = neutral-control median; activity change, % at 7.5 µM; hit rate 0.4% among 300,000; AID 2094, 2009; in the data active means activity change below about -75%, passing the limit was not always enough;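 further: luminescence divided by OD600 gain over 9 h not by final OD600 alone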
HIF act: HIF pathway transcriptional activators, primary screen, cell-based, U2OS HRE-luciferase, luminescence; U2OS HRE-luciferase reporter; normalized: DMSO 0%, desferrioxamine 100%; activation, % at 7.5 µM (by protocol); hit rate 0.32% among 300,000; AID 1910, 2009;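 active means mean activation of at least 10% of the iron chelator positive control signal, with at least half of replicates also reaching 10%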
T cruzi repl: inhibitors of intracellular T. cruzi growth, primary screen, luminescence, NIH3T3 host cells; T. cruzi beta-gal in NIH3T3, 90 h; hit rate 1.4% among 300,000; inhibition, % (concentration not given with the values);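 active means mean inhibition across valid replicates above about 55%, limit read from the data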;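 further: signal also drops with host cell toxicity which is not excluded here; 0% = plate median of DMSO wells and 100% = zero luminescence signal; higher percent means less beta-gal luminescence so fewer parasites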
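System – NIH/3T3 host cells with β-galactosidase reporter T. cruzi · Doses – single 50 nL compound addition per well in DMSO · Reagent – 5000 T. cruzi trypomastigotes/well · Medium – Low-serum DMEM with 2% FBS · Timing – ≥90 h infection period, 3 h prior cell attachment · Evaluation – parasite load inhibition, % · Technique – GalScreen luminescence, 60 min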
NRP1-CendR mod: modulators of CendR peptide binding to NRP-1, primary screen, biochemical, fluorescence polarization, uHTS; inhibition, % at 25 µM; hit rate 0.85% among 360,000; FAM-RPARPAR peptide binding to NRP-1; Neuropilin-1 (Homo sapiens), O14786; AID 602438, 2012;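 active means inhibition or corrected inhibition above about 18%, plus a signal ratio from 0.5 to 1.5, limit read from the data, passing the limit was not always enough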
Target sequence (O14786 whole entry, looked up): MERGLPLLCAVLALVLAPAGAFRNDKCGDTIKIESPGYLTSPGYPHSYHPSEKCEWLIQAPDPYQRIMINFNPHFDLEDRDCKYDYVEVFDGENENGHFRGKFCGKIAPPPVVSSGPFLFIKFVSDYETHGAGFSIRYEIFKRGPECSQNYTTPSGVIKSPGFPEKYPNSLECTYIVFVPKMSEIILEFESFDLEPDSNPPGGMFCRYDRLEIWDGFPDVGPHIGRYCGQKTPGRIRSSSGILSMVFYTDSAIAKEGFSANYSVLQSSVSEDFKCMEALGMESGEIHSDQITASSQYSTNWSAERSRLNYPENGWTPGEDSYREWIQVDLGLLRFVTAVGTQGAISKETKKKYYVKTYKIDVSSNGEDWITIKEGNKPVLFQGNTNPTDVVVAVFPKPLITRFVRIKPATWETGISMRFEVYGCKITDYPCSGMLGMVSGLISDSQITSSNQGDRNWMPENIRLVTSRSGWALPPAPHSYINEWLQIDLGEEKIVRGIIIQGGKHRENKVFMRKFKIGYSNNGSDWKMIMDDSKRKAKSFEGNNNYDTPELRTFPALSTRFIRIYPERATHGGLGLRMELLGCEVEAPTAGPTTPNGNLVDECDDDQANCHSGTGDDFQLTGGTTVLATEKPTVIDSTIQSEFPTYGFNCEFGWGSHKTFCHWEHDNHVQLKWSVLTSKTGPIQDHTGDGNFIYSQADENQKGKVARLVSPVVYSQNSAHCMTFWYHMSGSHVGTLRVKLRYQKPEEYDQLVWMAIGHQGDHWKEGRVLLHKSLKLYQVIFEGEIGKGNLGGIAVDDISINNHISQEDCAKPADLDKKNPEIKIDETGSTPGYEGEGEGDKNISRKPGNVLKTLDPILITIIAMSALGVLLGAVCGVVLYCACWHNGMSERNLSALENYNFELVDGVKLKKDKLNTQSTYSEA
V-ATPase pH: regulators of yeast V-ATPase proton pumping, primary screen, pHLuorin cytosolic pH fluorescence | S. cerevisiae | response, % at 10 µM | hit rate 0.37% among 350,000; in the data active means response mostly above about 7.3%, no sharp cut-off; inactive means mostly below about 5.4%; further: actives read high
The depositor's hits bear a star; u = inconclusive; x = no result shown.

SMILES | Yeast superoxide | AI-2 QS mod | HIF act | T cruzi repl | NRP1-CendR mod | V-ATPase pH
COc1ccc(Cn2c(=O)sc3ccccc32)cc1 | 86 | 11 | 0 | -10 | 31* | 4
CC1S/C(=N/N=C2CCC(C(C)(C)C)CC2)NC1=O (centres undefined) | 108 | 11 | 0 | 13 | -6 | 5
CC1=C(C(=O)N(C(C)C)C(C)C)CC(CC(=O)NCCc2ccccn2)C(=O)N1Cc1ccccc1 (centres undefined) | x | x | x | x | -7 | 0
CC(=O)Oc1ccc(-c2cccc(C(=O)Oc3ccccc3)c2)cc1 | 97 | 28 | 0 | -9 | 9 | -1
CC(=O)c1cccc(S(=O)(=O)N2CCC(C(=O)Oc3ccc(-c4nnco4)cc3)CC2)c1 | 95 | x | x | x | -3 | 3
Cc1ccc(S(=O)(=O)/C(C#N)=C/c2c(Oc3ccc(Cl)cc3)nc3c(C)cccn3c2=O)cc1 | 84 | 18 | 0 | 3 | x | x
O=S(=O)(c1ccc(NC(=S)NCc2ccco2)cc1)N1CCCCC1 | 93 | -88* | x | x | -2 | 3
O=C(NNS(=O)(=O)c1ccccc1)c1ccc(S(=O)(=O)N2CCCCC2)cc1 | 73 | -96* | 2 | 5 | 2 | -2
CCN(CC)CCCNC(=O)c1oc2ccc(S(=O)(=O)N3CC(C)CC(C)C3)cc2c1C (centres undefined) | 80 | 0 | 0 | 56* | 9 | 2
COCCOC(=O)c1c(NC(=O)CNc2ccc(C)c(F)c2)sc(C(N)=O)c1C | 105 | 11 | 0 | -1 | -3 | -5
O=C(Nc1ccc(N2CCOCC2)nc1)c1ccccc1Cl | 107 | 12 | 1 | -5 | 10 | 1
OCC[C@@H]1C[C@@H](O)[C@H](O)[C@]2(OCc3ccccc32)O1 | 98 | 19 | -1 | 7 | 27* | 0
CCN(C(=O)COc1ccccc1)c1nnc(-c2cccnc2)s1 | 83 | -15 | -11 | -9 | 0 | 26*
Nc1ccc2nc(N3CCOCC3)sc2c1 | 96 | 14 | -3 | 76* | -5 | -2
CCOc1ccccc1NC(=O)C(=O)N/N=C/c1cc(Br)ccc1O | 99 | 4 | 5 | 63* | -14 | -3
C/C(=N\NC(=O)COc1ccccc1-c1ccccc1)c1cccnc1 | 102 | -12 | 0 | 2 | -5 | 0
Cn1c(=O)[nH]c(=O)c2c1nc(N1CCCC1)n2CCCSc1nc2ccccc2o1 | 95 | 17 | -1 | 12 | 6 | 6
CCOC(=O)C1=C(C)N(CCCC(=O)O)C(=O)NC1c1ccccc1 (centres undefined) | 107 | 28 | 0 | -14 | 30* | 3
O=C(/C=C/c1cn(-c2ccccc2)nc1-c1cccc(Cl)c1)N1CCN(c2ccccn2)CC1 | 112 | -9 | 1 | 73* | -3 | -1
COc1cc(/C=C2/C(=N)N3N=C(CC(=O)N4CCOCC4)SC3=NC2=O)ccc1OCc1ccccc1 | 98 | 8 | 3 | -12 | -27 | 1
CCCOc1ccc(C(=O)NNC(=S)NC(=O)c2ccco2)cc1 | 218 | u | 0 | u | -4 | -2
CNS(=O)(=O)c1cc(-c2nnc(Nc3ccc(CC(N)=O)cc3)c3ccccc23)ccc1C | 101 | 13 | 0 | 8 | 4 | 3
O=C(NCCc1nnc2ccccn12)c1cccs1 | 92 | 31 | 2 | -2 | 5 | 8
COCCNC(=O)C(=O)Nc1cccc(Br)c1 | 97 | 16 | x | -4 | 29* | -5
COc1ccc(C(=O)CC(=O)Nc2ccc([N+](=O)[O-])cc2)cc1 | 98 | -90* | 0 | 1 | 8 | 6
SMILES | Yeast superoxide | AI-2 QS mod | HIF act | T cruzi repl | NRP1-CendR mod | V-ATPase pH
OCc1ccnc2c(O)cccc12 | 96 | 16 | 1 | 57* | -4 | 6
O=C(N/N=C\c1c(O)ccc2ccccc12)c1ccc(O)cc1 | 98 | 33 | 34* | 20 | -9 | 1
CC1=N/C(=C\c2ccc(OC(C)C)cc2)C(=O)N1c1ccc(C(=O)O)cc1 | 120 | -83* | 0 | -10 | -21 | -5
CCOC(=O)c1ccc(-c2c(-c3ccc(OC)cc3)oc(=O)c3cc(OC)c(OC)cc23)cc1F | 101 | x | x | x | 0 | 0
CN(C)c1cccc(CNC(=O)c2csc(COCCO)n2)c1 | x | x | x | x | -12 | x
O=C(Nc1cnn(Cc2ccc(Cl)cc2)c1)c1ccc([N+](=O)[O-])cc1 | 95 | 21 | -1 | 4 | 4 | 0
CC(C)CCN1CCC(n2nccc2NC(=O)c2ccc3c(c2)OCO3)CC1 | 96 | 20 | 0 | 15 | 35* | 1
CCCNC(=O)Cn1sc2nc(C)cc(C)c2c1=O | 106 | 37 | -1 | 56* | -4 | 1
O=c1cnnc(N/N=C/c2ccccn2)[nH]1 | 94 | u | 75* | 53 | 17 | 6
COc1cccc(C2C3=C(N=c4s/c(=C\c5ccccc5O)c(=O)n42)c2ccccc2CC3)c1OC (centres undefined) | 102 | 7 | 616* | -9 | x | x
CN(C)CCNc1nc2sc3c(c2c(=O)n1CCc1ccccc1)CCCCC3 | 86 | x | 0 | 58* | -2 | 2
S=C(N/N=C/c1ccccc1Cl)Nc1ccccc1 | 91 | 12 | 3 | 17 | -1 | -3
O=C(CSC1CN(C(c2ccccc2)c2ccccc2)C1)N/N=C/c1ccccc1 | 96 | -3 | 0 | -7 | 41* | 2
Cc1ccnc(NC(=O)c2ccc(NC(=O)CC3SC(N4CCCC4)=NC3=O)cc2)c1 (centres undefined) | 97 | 6 | 1 | -6 | -4 | 1
C=CCc1ccc(OCCCCNC(C)CC)c(OC)c1 (centres undefined) | 97 | 4 | 0 | 3 | -7 | 0
Cc1cc(C)n(CC(=O)N/N=C/c2ccc([N+](=O)[O-])s2)n1 | 131 | 14 | 0 | 59* | 7 | 5
COc1ccc(Cn2c(=S)[nH]c3cc(C(=O)N4CCN(c5ccccc5)CC4)ccc3c2=O)cc1 | 94 | x | 0 | 6 | -4 | 2
CC(NC(=O)c1ccc2nc[nH]c2c1)c1ccccc1 (centres undefined) | 103 | 1 | 0 | -28 | 5 | 10
CC(C)(C)c1cc(C(=O)N2CCc3ccccc32)ccn1 | 96 | 4 | 0 | -7 | -3 | 17*
CCCCC(=O)N(C)c1c(CC)nc2c(OCc3ccccc3C)cccn12 | x | x | x | x | 22* | x
